Inhibition and apoptosis rate data for 1 molecule are collected here from PMC9123937 (International Journal of Nanomedicine, 2022).

Each structure is given as a SMILES string.

Assay [1] relates to MHCC-97H cells. As to the kind of experiment: Cytotoxicity study. The format is cell-based. The conditions noted are these: Homo sapiens, MHCC97H, 96 h, read-out: 96-hour inhibition rate. In short, it runs like this:
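MHCC-97H cells seeded at 3×10^3 cells/well in 96-well plates and cultured 24 h. Test compound added at final 0, 6.25, 12.5, 25, 50 or 100 μg/mL for 24, 48, 72 or 96 h at 37°C, with 0.1% DMSO as negative control. MTT (5 mg/mL stock) added for 3.5 h at 37°C, formazan dissolved in DMSO, absorbance read at 490 nm.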

Assay [2] relates to MHCC-97H cells. As to the kind of experiment: Apoptosis assay. It is filed as cell-based, human. As to conditions: 24 h. In short, it runs like this: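 MHCC-97H cells (high-glucose DMEM, 10% FBS, 37°C, 5% CO2) seeded at 2×10^5 cells/well in 6-well plates and cultured 24 h. Test compound added at 5, 10 or 20 μmol/L for a further 24 h, with 0.1% DMSO and medium controls. Harvested cells stained with Annexin V-FITC and PI for 15 min in the dark in binding buffer, then analysed by flow cytometry.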

As for `COc1cc(/C=C/C(=O)CC(=O)/C=C/c2ccc(O)c(OC)c2)ccc1O` [CU, curcumin], the inhibition at 100 µg/mL in the assay with MHCC-97H cells [1] was 68.2 ± 1.19%. The apoptosis rate with MHCC-97H cells [2] (5 μmol/L) came to 17.29 ± 0.66%; with MHCC-97H cells [2] (10 μmol/L), 25.74 ± 0.61%; with MHCC-97H cells [2] (20 μmol/L) it was 33.11 ± 1.00%.

As usually defined, the inhibition is the share of the control response that was lost under treatment.
